Key:
Format in all cases: biochemical
Settings in all cases: relaxation assay in the presence of 100 μM compound
Calf Topo I (cTopo I) = assay: Relaxation assay for eukaryotic Topo I
In short: (§1)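 Commercial calf or human Topo I, 1 unit (the amount that fully relaxes 0.3 μg supercoiled pBR322), with 0.3 μg supercoiled pBR322 and test compound in 50 mM Tris-HCl pH 7.5, 100 mM NaCl, 10 mM MgCl2, 1 mM DTT, 50 μg/ml BSA. Run 15 min at 37°C, stopped with 25 mM EDTA. Products run on 1.2% agarose in TAE (2 V/cm, 15 h), stained with ethidium bromide, imaged and quantified.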

hTopo I = biological target: T1, hTopo I (Homo sapiens, UniProt P11387); assay: Relaxation assay for eukaryotic Topo I
T1 sequence (P11387 1-765): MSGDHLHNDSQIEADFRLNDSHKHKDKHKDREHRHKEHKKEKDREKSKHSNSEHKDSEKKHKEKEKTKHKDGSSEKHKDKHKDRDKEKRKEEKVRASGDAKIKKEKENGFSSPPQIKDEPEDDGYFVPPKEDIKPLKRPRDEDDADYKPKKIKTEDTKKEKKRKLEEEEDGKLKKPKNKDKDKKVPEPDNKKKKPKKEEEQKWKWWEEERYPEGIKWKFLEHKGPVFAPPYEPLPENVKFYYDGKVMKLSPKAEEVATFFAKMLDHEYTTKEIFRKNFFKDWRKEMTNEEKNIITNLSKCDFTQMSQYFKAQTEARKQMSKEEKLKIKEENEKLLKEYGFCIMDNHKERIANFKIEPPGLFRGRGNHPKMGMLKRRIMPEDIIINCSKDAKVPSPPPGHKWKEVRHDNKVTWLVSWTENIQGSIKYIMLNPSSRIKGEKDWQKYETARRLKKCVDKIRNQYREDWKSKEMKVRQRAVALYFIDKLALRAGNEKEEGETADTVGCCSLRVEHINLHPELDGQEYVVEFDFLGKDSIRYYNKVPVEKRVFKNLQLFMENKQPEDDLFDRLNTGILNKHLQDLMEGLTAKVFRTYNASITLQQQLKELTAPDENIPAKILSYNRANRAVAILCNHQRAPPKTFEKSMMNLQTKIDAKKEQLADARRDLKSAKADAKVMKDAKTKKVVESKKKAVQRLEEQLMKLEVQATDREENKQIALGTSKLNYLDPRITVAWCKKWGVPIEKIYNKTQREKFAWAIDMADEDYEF
In short: as §1

E. coli Topo I = E. coli Topo I (Escherichia coli, UniProt P06612); assay: Relaxation assay with E. coli Topo I
Sequence of E. coli Topo I (P06612 whole entry): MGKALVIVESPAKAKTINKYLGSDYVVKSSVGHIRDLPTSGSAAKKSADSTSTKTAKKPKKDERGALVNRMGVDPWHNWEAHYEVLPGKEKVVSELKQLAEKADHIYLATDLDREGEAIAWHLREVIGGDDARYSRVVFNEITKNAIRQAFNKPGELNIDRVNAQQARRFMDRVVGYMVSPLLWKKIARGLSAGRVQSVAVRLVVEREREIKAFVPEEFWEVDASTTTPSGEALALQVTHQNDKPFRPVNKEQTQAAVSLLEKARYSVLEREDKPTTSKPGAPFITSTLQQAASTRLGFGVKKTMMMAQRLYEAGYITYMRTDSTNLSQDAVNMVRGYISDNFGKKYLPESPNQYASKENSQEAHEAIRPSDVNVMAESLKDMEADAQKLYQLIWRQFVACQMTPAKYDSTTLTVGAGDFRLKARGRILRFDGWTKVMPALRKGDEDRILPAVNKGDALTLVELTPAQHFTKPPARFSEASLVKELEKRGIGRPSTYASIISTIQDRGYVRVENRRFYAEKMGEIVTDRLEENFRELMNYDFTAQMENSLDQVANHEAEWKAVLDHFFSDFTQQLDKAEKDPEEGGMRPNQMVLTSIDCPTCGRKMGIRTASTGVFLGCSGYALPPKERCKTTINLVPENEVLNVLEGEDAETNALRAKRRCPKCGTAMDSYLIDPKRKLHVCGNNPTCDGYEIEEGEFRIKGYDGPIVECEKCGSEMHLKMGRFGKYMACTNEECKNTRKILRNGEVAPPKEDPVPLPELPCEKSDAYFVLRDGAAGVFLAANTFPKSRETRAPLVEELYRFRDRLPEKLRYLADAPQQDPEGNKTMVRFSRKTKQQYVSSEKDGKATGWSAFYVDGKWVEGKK

COc1c(N2CC[C@@H](CN)C2)c(F)cc2c(=O)c(C(=O)O)cn(C3CC3)c12 [UING-5-249]
No^2: inhibition of cTopo I (Calf Topo I (cTopo I)) | inhibition of hTopo I (hTopo I) | inhibition of E. coli Topo I (E. coli Topo I)

— publication PMC6409185 (Investigational new drugs, 2018)
